Reference: ChEMBL document CHEMBL1145965, “4-Substituted 4-hydroxycyclohexa-2,5-dien-1-ones with selective activities against colon and renal cancer cell lines” (J Med Chem, 2003)

Assays:
Hs-578T = assay: Concentration of compound that cause 50% cytotoxicity of Hs 578.T breast cancer cell line; type: functional; settings: Homo sapiens, read-out: LC50 (the source's name)
Summary of the method: (§1)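 NCI 60-cell-line panel screen. Each line was seeded in 96-well plates at a density set by its growth characteristics and incubated drug-free for 24 h. Test agents were then added at five 10-fold dilutions, with a top concentration of 100 μM.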

BT-549 = assay: Concentration of compound that cause 50% cytotoxicity of BT-549 breast cancer cell line; type: functional; settings: Homo sapiens, read-out: Log LC50 (the source's name) (converted); summary of the method: as §1
786-0 = assay: Concentration of compound that cause 50% cytotoxicity of 786-0 renal cancer cell line; type: functional; settings: Homo sapiens, read-out: Log LC50 (the source's name) (converted); summary of the method: as §1
ACHN = assay: Concentration of compound that cause 50% cytotoxicity of ACHN renal cancer cell line; type: functional; settings: Homo sapiens, read-out: Log LC50 (the source's name) (converted); summary of the method: as §1
KM12 = assay: Concentration of compound that cause 50% cytotoxicity of KM12 colon cancer cell line; type: functional; settings: Homo sapiens, read-out: Log LC50 (the source's name) (converted); summary of the method: as §1
M14 = assay: Concentration of compound that cause 50% cytotoxicity of M14 melanoma cell line; type: functional; settings: Homo sapiens, read-out: Log LC50 (the source's name) (converted); summary of the method: as §1
HCT-116 [1] = assay: Inhibitory activity against HCT116 colon cancer cell line; type: functional, cell-based; settings: Homo sapiens
Summary of the method: (§2)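 Cells grown in RPMI 1640 with 2 mM L-glutamine and 10% fetal calf serum, 37 °C, 5% CO2. Seeded at 5 × 10³ per well, 24 h adherence, then drug 0.1 nM–100 μM final (n = 8; DMSO stocks, dilutions in medium) for 72 h.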

UACC-62 = assay: Concentration of compound that cause 50% cytotoxicity of UACC-62 melanoma cell line; type: functional; settings: Homo sapiens, read-out: Log LC50 (the source's name) (converted)
HL-60 = assay: Concentration of compound that cause 50% cytotoxicity of HL-60(TB) leukemia cell line; type: functional; settings: Homo sapiens, read-out: Log LC50 (the source's name) (converted); summary of the method: as §1
OVCAR-5 = assay: Concentration of compound that cause 50% cytotoxicity of OVCAR-5 ovarian cancer cell line; type: functional; settings: Homo sapiens, read-out: Log LC50 (the source's name) (converted); summary of the method: as §1
SNB-75 = assay: Concentration of compound that cause 50% cytotoxicity of SNB-75 CNS cancer cell line; type: functional; settings: Homo sapiens, read-out: Log LC50 (the source's name) (converted); summary of the method: as §1
SW-620 = assay: Concentration of compound that cause 50% cytotoxicity of SW-620 colon cancer cell line; type: functional; settings: Homo sapiens, read-out: LC50 (the source's name); summary of the method: as §1
HCC 2998 = assay: Concentration of compound that cause 50% cytotoxicity of HCC2998 colon cancer cell line; type: functional; settings: Homo sapiens, read-out: Log LC50 (the source's name) (converted); summary of the method: as §1
MCF7 = assay: Concentration of compound that cause 50% cytotoxicity of MCF-7 breast cancer cell line; type: functional; settings: Homo sapiens, read-out: Log LC50 (the source's name) (converted); summary of the method: as §1
HOP-62 = assay: Concentration of compound that cause 50% cytotoxicity of HOP-62 non small cell lung cancer cell line; type: functional; settings: Homo sapiens, read-out: Log LC50 (the source's name) (converted); summary of the method: as §1
NCI-H226 = assay: Concentration of compound that cause 50% cytotoxicity of NCI-H226 non small cell lung cancer cell line; type: functional; settings: Homo sapiens, read-out: Log LC50 (the source's name) (converted); summary of the method: as §1
HCT-116 [2] = assay: Concentration of compound that cause 50% cytotoxicity of HCT116 colon cancer cell line; type: functional; settings: Homo sapiens, read-out: Log LC50 (the source's name) (converted); summary of the method: as §1
UACC-257 = assay: Concentration of compound that cause 50% cytotoxicity of UACC-257 melanoma cell line; type: functional; settings: Homo sapiens, read-out: Log LC50 (the source's name) (converted)
A549 = assay: Inhibitory activity against A549 lung adenocarcinoma cell line; type: functional, cell-based; settings: Homo sapiens; summary of the method: as §2
DU-145 = assay: Concentration of compound that cause 50% cytotoxicity of DU-145 prostate cancer cell line; type: functional; settings: Homo sapiens, read-out: Log LC50 (the source's name) (converted); summary of the method: as §1
SN12C = assay: Concentration of compound that cause 50% cytotoxicity of SN12C renal cancer cell line; type: functional; settings: Homo sapiens, read-out: Log LC50 (the source's name) (converted); summary of the method: as §1
UO-31 = assay: Concentration of compound that cause 50% cytotoxicity of UO-31 renal cancer cell line; type: functional; settings: Homo sapiens, read-out: Log LC50 (the source's name) (converted)
MOLT-4 = assay: Concentration of compound that cause 50% cytotoxicity of MOLT-4 leukemia cell line; type: functional; settings: Homo sapiens, read-out: LC50 (the source's name); summary of the method: as §1
OVCAR-3 = assay: Concentration of compound that cause 50% cytotoxicity of OVCAR-3 ovarian cancer cell line; type: functional; settings: Homo sapiens, read-out: Log LC50 (the source's name) (converted); summary of the method: as §1
[3] = test system: Panel NCI-60 (60 carcinoma cell lines); assay: In vitro mean growth lethal concentration in renal subpanel against 60-cell panel; type: functional; settings: Homo sapiens, read-out: Mean LC50
OVCAR-4 = assay: Concentration of compound that cause 50% cytotoxicity of OVCAR-4 ovarian cancer cell line; type: functional; settings: Homo sapiens, read-out: Log LC50 (the source's name) (converted); summary of the method: as §1
OVCAR-8 = assay: Concentration of compound that cause 50% cytotoxicity of OVCAR-8 ovarian cancer cell line; type: functional; settings: Homo sapiens, read-out: Log LC50 (the source's name) (converted); summary of the method: as §1
CCRF-CEM = assay: Concentration of compound that cause 50% cytotoxicity of CCRF-CEM leukemia cell line; type: functional; settings: Homo sapiens, read-out: Log LC50 (the source's name) (converted); summary of the method: as §1
NCI/ADR-RES = assay: Concentration of compound that cause 50% cytotoxicity of NCI/ADR-RES breast cancer cell line; type: functional; settings: Homo sapiens, read-out: LC50 (the source's name); summary of the method: as §1
SK-MEL-28 = assay: Concentration of compound that cause 50% cytotoxicity of SK-MEL-28 melanoma cell line; type: functional; settings: Homo sapiens, read-out: Log LC50 (the source's name) (converted); summary of the method: as §1
RXF 393 = assay: Concentration of compound that cause 50% cytotoxicity of RXF393 renal cancer cell line; type: functional; settings: Homo sapiens, read-out: Log LC50 (the source's name) (converted); summary of the method: as §1
HCT-15 = assay: Concentration of compound that cause 50% cytotoxicity of HCT-15 colon cancer cell line; type: functional; settings: Homo sapiens, read-out: Log LC50 (the source's name) (converted); summary of the method: as §1

## O=C1C=CC(O)(c2nc3ccccc3s2)C=C1
Hs-578T
  CC50: > 4000 nM
BT-549
  CC50: 4790 nM
786-0
  CC50: 1050 nM
ACHN
  CC50: 2750 nM
KM12
  CC50: 4370 nM
M14
  CC50: 5250 nM
HCT-116 [1]
  IC50: 40 nM
UACC-62
  CC50: 5750 nM
HL-60
  CC50: 741 nM
OVCAR-5
  CC50: 1860 nM
SNB-75
  CC50: 4680 nM
SW-620
  CC50: > 4000 nM
HCC 2998
  CC50: 977 nM
MCF7
  CC50: 4070 nM
HOP-62
  CC50: 12600 nM
NCI-H226
  CC50: 23400 nM
HCT-116 [2]
  CC50: 468 nM
UACC-257
  CC50: 9770 nM
A549
  IC50: 2350 nM
DU-145
  CC50: 3390 nM
SN12C
  CC50: 1450 nM
UO-31
  CC50: 955 nM
MOLT-4
  CC50: > 4000 nM
OVCAR-3
  CC50: 2880 nM
[3]
  CC50: 1570 nM
OVCAR-4
  CC50: 3800 nM
OVCAR-8
  CC50: 5010 nM
CCRF-CEM
  CC50: 2570 nM
NCI/ADR-RES
  CC50: > 4000 nM
SK-MEL-28
  CC50: 2510 nM
RXF 393
  CC50: 575 nM
HCT-15
  CC50: 2450 nM
